# From ChEMBL document CHEMBL1153516, “Influence of the side chain next to C-terminal benzimidazole in opioid pseudopeptides containing the Dmt-Tic pharmacophore” (J Med Chem, 2009)
# Non-standard residues stand in square brackets, D forms with d. Residues, ends and D or L forms follow the SMILES beside them. Dmt = Cc1cc(O)cc(C)c1C[C@H](N)C(=O)O; Tic = O=C(O)[C@@H]1Cc2ccccc2CN1
# Target: Delta-type opioid receptor (Mus musculus, UniProt P32300)
# Assay: Antagonist activity against delta opioid receptor in mouse vas deferens assessed as effect on deltorphin 2-induced contraction
# Assay type: functional, tissue-based
# Settings: read-out: pA2 (converted)
# Procedure, shortened: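 pA2 was measured against the δ agonist deltorphin II in mouse vas deferens and determined by the Kosterlitz and Watt method.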
# Delta-type opioid receptor, sequence (P32300 whole entry): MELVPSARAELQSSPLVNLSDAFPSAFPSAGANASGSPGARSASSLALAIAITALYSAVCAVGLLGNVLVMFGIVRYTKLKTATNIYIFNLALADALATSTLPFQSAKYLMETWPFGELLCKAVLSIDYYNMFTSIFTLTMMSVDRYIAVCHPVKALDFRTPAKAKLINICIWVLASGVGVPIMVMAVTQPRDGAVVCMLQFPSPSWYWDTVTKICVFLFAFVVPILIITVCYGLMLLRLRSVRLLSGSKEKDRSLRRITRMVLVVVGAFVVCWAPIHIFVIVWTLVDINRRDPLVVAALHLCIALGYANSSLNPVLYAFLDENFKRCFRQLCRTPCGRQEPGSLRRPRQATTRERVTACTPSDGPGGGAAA
smiles,measurement,value
Cc1cc(O)cc(C)c1C[C@H](N)C(=O)N1Cc2ccccc2C[C@H]1C(=O)N[C@@H](Cc1ccccc1)C(=O)N[C@@H](Cc1ccccc1)C(=O)O (H-[Dmt][Tic]FF-OH),Kb,0.2 nM
